ChEMBL document CHEMBL2346610, “N-Alkyldeoxynojirimycin derivatives with novel terminal tertiary amide substitution for treatment of bovine viral diarrhea virus (BVDV), Dengue, and Tacaribe virus infections” (Bioorg Med Chem Lett, 2013)
pEC50: −log10 of the molar value. Activity calls are given as the source filed them. No cut-off for these calls is given here.

Tests used:
[1] = Cytotoxicity against human Huh7.5 cells by MTT assay; assay type: cell-based, Huh-7
[2] = test system: Bovine viral diarrhea virus 1; assay: Antiviral activity against BVDV infected in MDBK cells assessed as reduction of viral yield; assay type: functional, organism-based; conditions: Bovine viral diarrhea virus isolates and strains
Method in brief: (§1)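 Assays were run in MDBK cells. BVDV antiviral activity was measured by virus yield reduction and reported as EC50. Cytotoxicity was measured by MTT assay and reported as CC50.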

[3] = Cytotoxicity against BHK cells by MTT assay; assay type: cell-based, Mesocricetus auratus; conditions: hamster
[4] = Cytotoxicity against MDBK cells by MTT assay; assay type: cell-based, Bos taurus; conditions: cattle; method in brief: as §1
Tacaribe virus = assay: Antiviral activity against Tacaribe virus infected in human Huh7.5 cells; assay type: functional, organism-based; conditions: Mammarenavirus tacaribeense, Huh-7
Dengue virus = assay: Antiviral activity against Dengue virus infected in BHK cells; assay type: functional, organism-based
[5] = test system: Bovine viral diarrhea virus 1; assay: Reduction of BVDV E2 protein mobility rate infected in MDBK cells at EC50 after 22 hrs by Western blot analysis; assay type: functional, organism-based
Method in brief: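 MDBK cells were infected with BVDV at MOI 1 for 1 h, then mock-treated or compound-treated. Cells were harvested 22 h post-infection. Lysates were run on electrophoresis and Western blotted, detecting BVDV E2 glycoprotein and β-actin loading control simultaneously.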

CC(C)(C)C(=O)N(CCCCCCN1C[C@H](O)[C@@H](O)[C@H](O)[C@H]1CO)c1ccc(F)cc1F
CC50 [1]: > 500 µM
pEC50 [2]: 6.60
CC50 [3]: > 500 µM
CC50 [4]: > 500 µM
pEC50 (Tacaribe virus): 5.60
pEC50 (Dengue virus): 5.66
Activity [5]: Active

CC1CCCCC1N(CCCCCCN1C[C@H](O)[C@@H](O)[C@H](O)[C@H]1CO)C(=O)OC(C)(C)C (stereo partly specified)
CC50 [1]: 240 µM
pEC50 [2]: 6.40
CC50 [3]: 230 µM
CC50 [4]: 250 µM
pEC50 (Tacaribe virus): 6.52
pEC50 (Dengue virus): 6.52
Activity [5]: Active

CC(=O)N(CCCCCCN1C[C@H](O)[C@@H](O)[C@H](O)[C@H]1CO)c1ccc(F)cc1F
pEC50 [2]: 5.22
CC50 [4]: > 500 µM
Activity [5]: Active

CC(C)(C)C(=O)N(CCCCCCN1C[C@H](O)[C@@H](O)[C@H](O)[C@H]1CO)C1CCC1
pEC50 [2]: 6.10
CC50 [3]: > 500 µM
CC50 [4]: > 500 µM
pEC50 (Dengue virus): 5.72

CC(C)(C)C(=O)N(CCCCCCN1C[C@H](O)[C@@H](O)[C@H](O)[C@H]1CO)C1CCCC1
CC50 [1]: > 500 µM
pEC50 [2]: 6.07
CC50 [3]: > 500 µM
CC50 [4]: > 500 µM
pEC50 (Tacaribe virus): 5.40
pEC50 (Dengue virus): 5.70

CC(=O)N(CCCCCCN1C[C@H](O)[C@@H](O)[C@H](O)[C@H]1CO)c1cc(F)ccc1F
pEC50 [2]: 5.30
CC50 [4]: > 500 µM

CC1CCCCC1NCCCCCCN1C[C@H](O)[C@@H](O)[C@H](O)[C@H]1CO (stereo partly specified)
pEC50 [2]: < 4.00
CC50 [4]: > 500 µM
Activity [5]: inactive

CC(C)(C)OC(=O)NCCCCCCN1C[C@H](O)[C@@H](O)[C@H](O)[C@H]1CO
pEC50 [2]: 5.60
CC50 [4]: > 500 µM
Activity [5]: Active

CC(C)(C)C(=O)N(CCCCCCN1C[C@H](O)[C@@H](O)[C@H](O)[C@H]1CO)C1CCCCC1
CC50 [1]: 500 µM
pEC50 [2]: 6.70
CC50 [3]: > 500 µM
CC50 [4]: > 500 µM
pEC50 (Tacaribe virus): 6.70
pEC50 (Dengue virus): 6.55
Activity [5]: Active

CC(C)(C)C(=O)N(CCCCCCN1C[C@H](O)[C@@H](O)[C@H](O)[C@H]1CO)C1CCCCCCC1
CC50 [1]: 150 µM
pEC50 [2]: 6.62
CC50 [3]: 208 µM
CC50 [4]: 270 µM
pEC50 (Tacaribe virus): 6.54
pEC50 (Dengue virus): 6.10

CC(C)(C)C(=O)N(CCCCCCN1C[C@H](O)[C@@H](O)[C@H](O)[C@H]1CO)C1CCCCCC1
CC50 [1]: > 500 µM
pEC50 [2]: 6.40
CC50 [3]: > 500 µM
CC50 [4]: > 500 µM
pEC50 (Tacaribe virus): 6.00
pEC50 (Dengue virus): 6.10

C[C@H]1CCCC[C@@H]1OCCCCCCN1C[C@H](O)[C@@H](O)[C@H](O)[C@H]1CO
pEC50 [2]: 5.48

CC1CCCCC1N(CCCCCCN1C[C@H](O)[C@@H](O)[C@H](O)[C@H]1CO)C(=O)C(C)(C)C (stereo partly specified)
CC50 [1]: 310 µM
pEC50 [2]: 6.66
CC50 [3]: > 500 µM
CC50 [4]: > 500 µM
pEC50 (Tacaribe virus): 6.70
pEC50 (Dengue virus): 6.49
Activity [5]: Active

OC[C@@H]1[C@@H](O)[C@H](O)[C@@H](O)CN1CCCCCCN(C1CCCCC1)C1CCCCC1
pEC50 [2]: 5.20
CC50 [4]: > 500 µM
Activity [5]: Active

CC(=O)N(CCCCCCN1C[C@H](O)[C@@H](O)[C@H](O)[C@H]1CO)C1CCCCC1
CC50 [1]: > 500 µM
pEC50 [2]: 6.55
CC50 [3]: > 500 µM
CC50 [4]: > 500 µM
pEC50 (Tacaribe virus): 6.00
pEC50 (Dengue virus): 4.85

CC(C)(C)C(=O)N(CCCCCCN1C[C@H](O)[C@@H](O)[C@H](O)[C@H]1CO)C1CC1
pEC50 [2]: 5.43
CC50 [3]: > 500 µM
CC50 [4]: > 500 µM
pEC50 (Dengue virus): 5.06
Activity [5]: Active

CC(C)(C)C(=O)N(CCCCCCN1C[C@H](O)[C@@H](O)[C@H](O)[C@H]1CO)C12CC3CC(CC(C3)C1)C2
CC50 [1]: 170 µM
pEC50 [2]: 6.68
CC50 [3]: > 500 µM
CC50 [4]: 420 µM
pEC50 (Tacaribe virus): 6.68
pEC50 (Dengue virus): 5.86

CC(C)(C)C(=O)N(CCCCCCN1C[C@H](O)[C@@H](O)[C@H](O)[C@H]1CO)c1cc(F)ccc1F
CC50 [1]: > 500 µM
pEC50 [2]: 6.40
CC50 [3]: > 500 µM
CC50 [4]: > 500 µM
pEC50 (Tacaribe virus): 6.21
pEC50 (Dengue virus): 5.27

CC(C)(C)CC(=O)N(CCCCCCN1C[C@H](O)[C@@H](O)[C@H](O)[C@H]1CO)C1CCCCC1
CC50 [1]: > 500 µM
pEC50 [2]: 6.74
CC50 [3]: > 500 µM
CC50 [4]: > 500 µM
pEC50 (Tacaribe virus): 6.40
pEC50 (Dengue virus): 5.82
Activity [5]: Active

CC(C)(C)C(=O)N(CCCCCCN1C[C@H](O)[C@@H](O)[C@H](O)[C@H]1CO)C1C2CC3CC(C2)CC1C3 (stereo partly specified)
CC50 [1]: 125 µM
pEC50 [2]: 6.51
CC50 [3]: 192 µM
CC50 [4]: 180 µM
pEC50 (Tacaribe virus): 6.30
pEC50 (Dengue virus): 6.90
